In ChEMBL document CHEMBL1134507, “Potential new antitumor agents from an innovative combination of demethylcantharidin, a modified traditional Chinese medicine, with a platinum moiety” (J Med Chem, 2001):
Calls of active or inactive are those of the source. The calls are words filed in the database; no cut-off is given here.

Assays:
[1] = test system: Mus musculus; test: Ratio of the relative tumor volume in the Tx group over the control group at day 60, at 2 mg/kg dose (ip) given on days 1, 5 and 9 (In vivo antitumor activity in nude mice); assay type: functional
Procedure, shortened: (§1)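 SK-Hep-1 human liver tumor cells inoculated sc into male nude mice. Dosing began once tumors reached 5 mm × 5 mm, given ip on days 1, 5 and 9. Vehicle was normal saline for the reference platinum drug and 5% dextrose for the other Pt complexes. Controls received saline or 5% dextrose. Recorded: T/C (%), body-weight change at nadir, and deaths per group.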

[2] = test system: Mus musculus; test: Ratio of the relative tumor volume in the Tx group over the control group at day 60, at 4 mg/kg dose (ip) given on days 1, 5 and 9 (In vivo antitumor activity in nude mice); assay type: functional; procedure, shortened: as §1
[3] = test system: Mus musculus; test: Ratio of the relative tumor volume in the Tx group over the control group at day 60, at 8 mg/kg dose (ip) given on days 1, 5 and 9 (In vivo antitumor activity in nude mice); assay type: functional; procedure, shortened: as §1
[4] = test system: Mus musculus; test: In vivo antitumor activity in SK-Hep-1 sc-Inoculated Xenograft in male nude mice dosed at 2 mg/kg (ip)on days 1,5 and 9; Not active; assay type: functional, organism-based; set-up: dose 2 mg/kg; procedure, shortened: as §1
[5] = test system: Mus musculus; test: In vivo antitumor activity in SK-Hep-1 sc-Inoculated Xenograft in male nude mice dosed at 4 mg/kg (ip)on days 1,5 and 9; Not active; assay type: functional, organism-based; set-up: dose 4 mg/kg; procedure, shortened: as §1
[6] = test system: Mus musculus; test: In vivo antitumor activity in SK-Hep-1 sc-Inoculated Xenograft in male nude mice dosed at 8 mg/kg (ip)on days 1,5 and 9; assay type: functional; procedure, shortened: as §1
[7] = test system: Mus musculus; test: In vivo antitumor activity in SK-Hep-1 sc-Inoculated Xenograft in male nude mice dosed at 10 mg/kg (ip)on days 1,5 and 9; Acutely toxic; assay type: functional, organism-based; set-up: dose 10 mg/kg; procedure, shortened: as §1
[8] = test system: L1210; test: Cytotoxicity against […]resistant mouse leukemia, assessed by MTT assay after 72 h of compound exposure (resistance level); assay type: functional, cell-based
Procedure, shortened: (§2)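 MTT cytotoxicity assay run on cisplatin-sensitive parental cells and cisplatin-resistant sublines. Drug exposure was 72 h for L1210 and 96 h for NCI:H460. IC50 determined for each cell line. Fold resistance = IC50 in resistant cells divided by IC50 in parental cells.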

[9] = test system: L1210; test: Cytotoxicity against […]sensitive mouse leukemia, assessed by MTT assay after 72 hr of compound exposure; assay type: functional, cell-based; procedure, shortened: as §2
[10] = test system: L1210; test: Growth inhibitory activity against L1210 mouse leukemia cancer cell line; assay type: functional, cell-based
Procedure, shortened: (§3)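 Tetrazolium (MTT) assay. Drug treatment began 24 h after cell seeding, exposure lasted 72 h, and the MTT test followed. Read-out was IC50.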

[11] = test system: MDA-MB-231; test: Growth inhibitory activity against MDA-MB-231 human breast cancer cell line; assay type: functional, cell-based; procedure, shortened: as §3
[12] = test system: Mus musculus; test: Toxicity in male nude mice measured as N (no. of deaths), at 25 mg/kg (ip) given on days 1, 5 and 9; assay type: organism-based; set-up: dose 25 mg/kg; settings: in vivo; procedure, shortened: as §1
[13] = test system: Mus musculus; test: Toxicity in male nude mice measured as N (no. of deaths), at 50 mg/kg (ip) given on days 1, 5 and 9; assay type: organism-based; set-up: dose 50 mg/kg; settings: in vivo; procedure, shortened: as §1
[14] = test system: Mus musculus; test: Toxicity in male nude mice measured as N (no. of deaths), at 75 mg/kg (ip) given on days 1, 5 and 9; assay type: organism-based; set-up: dose 75 mg/kg; settings: in vivo; procedure, shortened: as §1
[15] = test system: Mus musculus; test: Toxicity in male nude mice measured as N (no. of deaths), at 100 mg/kg (ip) given on days 1, 5 and 9; assay type: organism-based; set-up: dose 100 mg/kg; settings: in vivo; procedure, shortened: as §1
[16] = test system: Mus musculus; test: Toxicity in male nude mice measured as N (no. of deaths), at 120 mg/kg (ip) given on days 1, 5 and 9; assay type: organism-based; set-up: dose 120 mg/kg; settings: in vivo; procedure, shortened: as §1
[17] = test system: NCI-H460; test: Growth inhibitory activity against NCI-H460 human lung cancer cell line; assay type: functional, cell-based; procedure, shortened: as §3
[18] = test system: NCI-H460; test: Cytotoxicity against NCI-H460-resistant Human Nonsmall Cell Lung Cancer cell line assessed by MTT assay after 96 hr of compound exposure (resistance level); assay type: functional, cell-based; procedure, shortened: as §2
[19] = test system: NCI-H460; test: Cytotoxicity against NCI-H460-sensitive Human Nonsmall Cell Lung Cancer cell line assessed by MTT assay after 96 hr of compound exposure; assay type: functional, cell-based; procedure, shortened: as §2
[20] = test system: NTERA-2-cl-D1; test: Growth inhibitory activity against […]-cl-D1 human testicular cancer cell line; assay type: functional, cell-based; procedure, shortened: as §3
[21] = test system: SK-HEP1; test: Growth inhibitory activity against SK-Hep1 human liver cancer cell line; assay type: functional, cell-based; procedure, shortened: as §3
[22] = test system: SK-OV-3; test: Growth inhibitory activity against SK-OV-3 human ovarian cancer cell line; assay type: functional, cell-based; procedure, shortened: as §3
[23] = test system: COLO 320DM; test: Growth inhibitory activity against COLO-320-DM human colon cancer cell line; assay type: functional, cell-based; procedure, shortened: as §3
[24] = test system: Mus musculus; test: Ratio of the relative tumor volume in the Tx group over the control group at day 60, at 25 mg/kg dose (ip) given on days 1, 5 and 9 (In vivo antitumor activity in nude mice); assay type: functional, organism-based; set-up: dose 25 mg/kg
[25] = test system: Mus musculus; test: Ratio of the relative tumor volume in the Tx group over the control group at day 60, at 75 mg/kg dose (ip) given on days 1, 5 and 9 (In vivo antitumor activity in nude mice); assay type: functional, organism-based; set-up: dose 75 mg/kg
[26] = test system: Mus musculus; test: Ratio of the relative tumor volume in the Tx group over the control group at day 60, at 100 mg/kg dose (ip) given on days 1, 5 and 9 (In vivo antitumor activity in nude mice); assay type: functional, organism-based; set-up: dose 100 mg/kg
[27] = test system: Mus musculus; test: Ratio of the relative tumor volume in the Tx group over the control group at day 60, at 120 mg/kg dose (ip) given on days 1, 5 and 9 (In vivo antitumor activity in nude mice); assay type: functional, organism-based; set-up: dose 120 mg/kg
[28] = test system: Mus musculus; test: In vivo antitumor activity in SK-Hep-1 sc-Inoculated Xenograft in male nude mice dosed at 25 mg/kg (ip)on days 1,5 and 9; Not active; assay type: functional, organism-based; set-up: dose 25 mg/kg
Procedure, shortened: (§4)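 Male nude mice bearing subcutaneous SK-Hep-1 human liver tumor xenografts. Dosing started once tumors reached 5 mm × 5 mm, given ip on days 1, 5 and 9. Cisplatin was given in normal saline and other Pt complexes in 5% dextrose; controls received either vehicle. T/C (%), weight change at nadir and deaths recorded.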

[29] = test system: Mus musculus; test: In vivo antitumor activity in SK-Hep-1 sc-Inoculated Xenograft in male nude mice dosed at 50 mg/kg (ip)on days 1,5 and 9; Not active; assay type: functional, organism-based; set-up: dose 50 mg/kg; procedure, shortened: as §4
[30] = test system: Mus musculus; test: In vivo antitumor activity in SK-Hep-1 sc-Inoculated Xenograft in male nude mice dosed at 75 mg/kg (ip)on days 1,5 and 9; Not active; assay type: functional, organism-based; set-up: dose 75 mg/kg; procedure, shortened: as §4
[31] = test system: Mus musculus; test: In vivo antitumor activity in SK-Hep-1 sc-Inoculated Xenograft in male nude mice dosed at 100 mg/kg (ip)on days 1,5 and 9; assay type: functional, organism-based; set-up: dose 100 mg/kg; procedure, shortened: as §4
[32] = test system: Mus musculus; test: In vivo antitumor activity in SK-Hep-1 sc-Inoculated Xenograft in male nude mice dosed at 120 mg/kg (ip)on days 1,5 and 9; assay type: functional, organism-based; set-up: dose 120 mg/kg; procedure, shortened: as §4
[33] = test system: Mus musculus; test: Ratio of the relative tumor volume in the Tx group over the control group at day 60, at 50 mg/kg dose (ip) given on days 1, 5 and 9 (In vivo antitumor activity in nude mice); assay type: functional, organism-based; set-up: dose 50 mg/kg
[34] = test system: L1210; test: Cytotoxicity against Cisplatin-resistant L1210-resistant mouse leukemia, assessed by MTT assay after 72 hr of compound exposure (resistance level); assay type: functional, cell-based; procedure, shortened: as §2
[35] = test system: Mus musculus; test: Toxicity in male nude mice measured as N (no. of deaths), at 2 mg/kg (ip) given on days 1, 5 and 9; assay type: organism-based; set-up: dose 2 mg/kg; settings: in vivo; procedure, shortened: as §1
[36] = test system: Mus musculus; test: Toxicity in male nude mice measured as N (no. of deaths), at 4 mg/kg (ip) given on days 1, 5 and 9; assay type: organism-based; set-up: dose 4 mg/kg; settings: in vivo; procedure, shortened: as §1
[37] = test system: Mus musculus; test: Toxicity in male nude mice measured as N (no. of deaths), at 8 mg/kg (ip) given on days 1, 5 and 9; assay type: organism-based; set-up: dose 8 mg/kg; settings: in vivo; procedure, shortened: as §1
[38] = test system: Mus musculus; test: Toxicity in male nude mice measured as N (no. of deaths), at 10 mg/kg (ip) given on days 1, 5 and 9; assay type: organism-based; set-up: dose 10 mg/kg; settings: in vivo; procedure, shortened: as §1
[39] = test system: Mus musculus; test: Ratio of the relative tumor volume in the Tx group over the control group at day 60, at 10 mg/kg dose (ip) given on days 1, 5 and 9 (In vivo antitumor activity in nude mice); assay type: functional, organism-based; set-up: dose 10 mg/kg
[40] = test system: Mus musculus; test: In vivo antitumor activity in SK-Hep-1 sc-Inoculated Xenograft in male nude mice dosed at 4 mg/kg (ip)on days 1,5 and 9; assay type: functional, organism-based; set-up: dose 4 mg/kg; procedure, shortened: as §4
[41] = test system: Mus musculus; test: In vivo antitumor activity in SK-Hep-1 sc-Inoculated Xenograft in male nude mice dosed at 10 mg/kg (ip)on days 1,5 and 9; assay type: functional, organism-based; set-up: dose 10 mg/kg; procedure, shortened: as §4

| Compound | T/C [1] [%] | T/C [2] [%] | T/C [3] [%] | Weight change at nadir [4] | Weight change at nadir [6] [%] | IC50 [9] [µM] | IC50 [10] [µM] | IC50 [11] [µM] | IC50 [17] [µM] | IC50 [18] [µM] | IC50 [19] [µM] | IC50 [20] [µM] | IC50 [21] [µM] | IC50 [22] [µM] | IC50 [23] [µM] | also measured |
| --- | --- | --- | --- | --- | --- | --- | --- | --- | --- | --- | --- | --- | --- | --- | --- | --- |
| O=C1OC(=O)C2C3CCC(O3)C12 (stereo unspecified) [DEMETHYL-CANTHARIDIN] | 63.2 | 66.1 | 34.8 | inactive | -20 | – | – | – | – | – | – | – | – | – | – | Weight change at nadir [5]: inactive; Weight change at nadir [7]: Toxic |
| CARBOPLATIN [listing 1 of 2 here] | – | – | – | – | – | 17.8 | 10.1 | 1080 | 60.3 | 54.6 | 17.8 | 2.75 | 501 | 149 | 188 | IC50 [8]: 138 µM; No. of deaths [12]: 1; No. of deaths [13]: 2; No. of deaths [14]: 2; No. of deaths [15]: 5; No. of deaths [16]: 4 |
| CARBOPLATIN [listing 2 of 2 here] | – | – | – | – | – | – | – | – | – | – | – | – | – | – | – | T/C [24]: 87.5%; T/C [25]: 44.9%; T/C [26]: 67.8%; T/C [27]: 62.8%; Weight change at nadir [28]: inactive; Weight change at nadir [29]: inactive; Weight change at nadir [30]: inactive; Weight change at nadir [31]: -21%; Weight change at nadir [32]: -40%; T/C [33]: 109% |
| CISPLATIN [listing 1 of 2 here] | – | – | – | – | – | 1.01 | 0.51 | 65.7 | 11.3 | 4.96 | 0.59 | 0.19 | 54.1 | 15.2 | 11.9 | IC50 [34]: 14.5 µM; No. of deaths [35]: 1; No. of deaths [36]: 4; No. of deaths [37]: 4; No. of deaths [38]: 4 |
| CISPLATIN [listing 2 of 2 here] | 87.5 | 81.1 | 47.1 | inactive | -35 | – | – | – | – | – | – | – | – | – | – | T/C [39]: 39.6%; Weight change at nadir [40]: -25%; Weight change at nadir [41]: -40% |
